Measurements from ChEMBL document CHEMBL1155083, “Piperazine sulfonamides as potent, selective, and orally available 11beta-hydroxysteroid dehydrogenase type 1 inhibitors with efficacy in the rat cortisone-induced hyperinsulinemia model” (J Med Chem, 2008).
Calls of active or inactive are those of the source. The rule behind the calls is not given here.

Experiments:
[1] = target: 11-beta-hydroxysteroid dehydrogenase 1 (Homo sapiens, UniProt P28845); assay: Inhibition of human 11betaHSD1 expressed in CHO cells by cell based assay
Sequence of 11-beta-hydroxysteroid dehydrogenase 1 (Homo sapiens, UniProt P28845) (P28845 whole entry): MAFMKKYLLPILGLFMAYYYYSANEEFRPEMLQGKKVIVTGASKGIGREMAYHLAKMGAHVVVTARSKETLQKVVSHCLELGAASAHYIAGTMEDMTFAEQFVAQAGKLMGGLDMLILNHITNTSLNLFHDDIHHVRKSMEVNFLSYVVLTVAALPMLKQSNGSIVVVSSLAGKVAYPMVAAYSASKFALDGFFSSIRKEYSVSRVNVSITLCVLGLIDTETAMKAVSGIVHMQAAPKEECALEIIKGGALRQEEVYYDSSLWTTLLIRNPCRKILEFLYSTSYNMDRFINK

[2] = target: T1, 11-beta-hydroxysteroid dehydrogenase 1 (Mus musculus, UniProt P50172); assay: Inhibition of mouse 11betaHSD1 expressed in CHO cells by cell based assay
T1 sequence (P50172 whole entry): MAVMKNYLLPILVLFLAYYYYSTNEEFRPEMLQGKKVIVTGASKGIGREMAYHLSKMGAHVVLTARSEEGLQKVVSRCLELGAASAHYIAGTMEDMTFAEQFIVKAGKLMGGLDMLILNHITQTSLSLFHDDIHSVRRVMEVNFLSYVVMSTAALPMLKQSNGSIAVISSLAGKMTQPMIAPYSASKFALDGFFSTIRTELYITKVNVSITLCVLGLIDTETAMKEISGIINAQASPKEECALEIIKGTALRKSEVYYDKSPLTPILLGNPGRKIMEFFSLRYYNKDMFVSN

[3] = target: T1, 11-beta-hydroxysteroid dehydrogenase 1; assay: Inhibition of C57BL/6 mouse 11betaHSD1 in presence of human serum
[4] = target: T2, 11-beta-hydroxysteroid dehydrogenase type 2 (Homo sapiens) (UniProt P80365); assay: Inhibition of 11betaHSD2 at 100 uM by cell based assay
T2 sequence (whole entry): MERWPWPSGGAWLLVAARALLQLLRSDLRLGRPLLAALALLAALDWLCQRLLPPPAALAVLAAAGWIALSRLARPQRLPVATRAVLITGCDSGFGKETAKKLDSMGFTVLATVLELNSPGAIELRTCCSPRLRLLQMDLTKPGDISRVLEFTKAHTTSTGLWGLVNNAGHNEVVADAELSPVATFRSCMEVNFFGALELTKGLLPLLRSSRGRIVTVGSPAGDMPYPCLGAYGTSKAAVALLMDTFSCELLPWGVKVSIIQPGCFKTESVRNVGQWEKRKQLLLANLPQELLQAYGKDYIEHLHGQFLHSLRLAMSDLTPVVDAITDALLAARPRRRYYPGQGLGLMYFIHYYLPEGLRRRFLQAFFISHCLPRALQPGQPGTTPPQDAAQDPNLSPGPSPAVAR

[5] = Metabolic stability assessed as half life in mouse liver microsomes
[6] = Metabolic stability assessed as half life in human liver microsomes
[7] = Clearance in mouse at 2 mg/kg, iv; format: ADME, organism-based; parameters: dose 2 mg/kg, route intravenous; details: in vivo
[8] = Oral bioavailability in mouse at 30 mg/kg; format: ADME, organism-based; details: in vivo
[9] = system: Mus musculus; assay: Ex vivo inhibition of 11betaHSD1 in C57BL/6 mouse assessed as conversion of [3H]cortisone to [3H]cortisole in liver at 30 mg/kg, po; format: functional; details: C57BL/6, Liver
Method in brief: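 Mice dosed orally; sacrificed 5 h after dosing. Liver samples taken and 11β-HSD1 conversion of cortisone to cortisol measured; percent inhibition reported.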

[10] = Cmax in Sprague-Dawley rat at 30 mg/kg, po; format: ADME, organism-based; parameters: dose 30 mg/kg, route oral; details: in vivo
Method in brief: (§1)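 Oral PK in rats; single dose 30 mg/kg by gavage, formulated in 0.5% methyl cellulose/2% Tween; plasma exposure reported as Cmax (ng/mL) and AUC (ng·h/mL).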

[11] = AUC in Sprague-Dawley rat at 30 mg/kg, po; format: ADME, organism-based; parameters: dose 30 mg/kg, route oral; details: plasma; method in brief: as §1
[12] = system: Rattus norvegicus; assay: Ex vivo inhibition of 11betaHSD1 in Sprague-Dawley rat assessed as conversion of [3H]cortisone to [3H]cortisole in liver at 30 mg/kg, po after 2 hrs; format: functional
[13] = system: Rattus norvegicus; assay: Effect on cortisone-induced Sprague-Dawley rat hyperinsulinemia model assessed as reduction in insulin at 60 mg/kg, bid after 7 days; format: functional; parameters: scale not given: the % may be the effect or the level left
Method in brief: (§2)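 Male SD rats given cortisone in drinking water (2 mg/mL); inhibitors dosed orally b.i.d. for 7 days. On day 7, body weight, food intake, liquid consumption, plasma glucose and serum insulin were measured; insulin reduction expressed as percent.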

[14] = target: 11-beta-hydroxysteroid dehydrogenase 1 (Rattus norvegicus, UniProt P16232); assay: Inhibition of rat 11betaHSD1
Sequence of 11-beta-hydroxysteroid dehydrogenase 1 (Rattus norvegicus, UniProt P16232) (P16232 whole entry): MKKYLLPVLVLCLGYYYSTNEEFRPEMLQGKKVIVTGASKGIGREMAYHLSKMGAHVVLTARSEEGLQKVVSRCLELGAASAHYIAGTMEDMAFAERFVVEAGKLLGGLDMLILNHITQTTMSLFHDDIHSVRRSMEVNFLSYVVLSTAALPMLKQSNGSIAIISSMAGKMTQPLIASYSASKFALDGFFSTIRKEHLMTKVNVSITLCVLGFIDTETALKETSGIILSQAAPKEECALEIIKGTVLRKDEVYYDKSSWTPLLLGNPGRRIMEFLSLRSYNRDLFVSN
Method in brief: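 Potency against rat enzyme measured in a cell-based assay using CHO cells expressing rat 11β-HSD1; IC50 reported.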

[15] = organism: Rattus norvegicus; assay: Effect on glucose level in cortisone-induced Sprague-Dawley rat hyperinsulinemia model; format: functional, organism-based; method in brief: as §2
[16] = system: Mus musculus; assay: Ex vivo inhibition of 11betaHSD1 in C57BL/6 mouse assessed as conversion of [3H]cortisone to [3H]cortisole in liver at 10 mg/kg, po; format: functional; details: C57BL/6, Liver
[17] = system: Rattus norvegicus; assay: Effect on cortisone-induced Sprague-Dawley rat hyperinsulinemia model assessed as reduction in insulin at 30 mg/kg, bid after 7 days; format: functional; parameters: scale not given: the % may be the effect or the level left; method in brief: as §2

| Compound | IC50 [1] | IC50 [2] | IC50 [3] | Activity [4] | half-life [5] | also measured |
| --- | --- | --- | --- | --- | --- | --- |
| CCNC(=O)N1CCN(c2cccc(S(=O)(=O)N3CCN(c4ccc(F)cc4C(F)(F)F)C[C@H]3C)c2)CC1 | 370 nM | 12 nM | 220 nM | inactive | – | – |
| C[C@@H]1CN(c2ccc(F)cc2C(F)(F)F)CCN1S(=O)(=O)c1cccc(N2CCCC2)c1 | 61 nM | 16 nM | 56 nM | inactive | – | – |
| C[C@@H]1CN(c2ccc(F)cc2C(F)(F)F)CCN1S(=O)(=O)c1cccc(N2CCC(C(N)=O)C2)c1 (stereo partly drawn) | 32 nM | 11 nM | 14 nM | inactive | – | – |
| C[C@@H]1CN(c2ccc(F)cc2C(F)(F)F)CCN1S(=O)(=O)c1cccc(-n2ccnc2)c1 | 74 nM | 11 nM | 73 nM | inactive | – | – |
| C[C@@H]1CN(c2ncccc2Cl)[C@@H](C)CN1S(=O)(=O)c1ccc(Cl)c(Cl)c1 (relative stereo) | 1600 nM | 4700 nM | – | inactive | 2 min | half-life [6]: 3 min |
| CC(C)N1CCN(c2cccc(S(=O)(=O)N3CCN(c4ccc(F)cc4C(F)(F)F)C[C@H]3C)c2)CC1 | 490 nM | 150 nM | 250 nM | inactive | – | – |
| O=C1CN(c2ncccc2C(F)(F)F)CCN1S(=O)(=O)c1ccc(Cl)c(Cl)c1 | 500 nM | > 10000 nM | – | inactive | 6 min | half-life [6]: 2 min |
| C[C@@H]1CN(c2ncccc2Cl)C[C@H](C)N1S(=O)(=O)c1ccc(Cl)c(Cl)c1 | 1300 nM | 6900 nM | – | inactive | 3 min | half-life [6]: 6 min |
| C[C@@H]1CN(c2ccc(F)cc2C(F)(F)F)CCN1S(=O)(=O)c1cccc(-n2cnnc2)c1 | 120 nM | 230 nM | 120 nM | inactive | – | – |
| C[C@@H]1CN(c2ccc(F)cc2C(F)(F)F)CCN1S(=O)(=O)c1cccc(N2CCNCC2)c1 | > 10000 nM | 160 nM | 190 nM | inactive | – | – |
| C[C@@H]1CN(c2ccc(F)cc2C(F)(F)F)CCN1S(=O)(=O)c1cccc(N2CCCC2C(=O)O)c1 (stereo partly drawn) | 69 nM | 27 nM | 32 nM | inactive | – | – |
| CCN1CCN(c2cccc(S(=O)(=O)N3CCN(c4ccc(F)cc4C(F)(F)F)C[C@H]3C)c2)CC1 | 30 nM | 29 nM | 45 nM | inactive | – | – |
| COC(=O)N1CCN(c2cccc(S(=O)(=O)N3CCN(c4ccc(F)cc4C(F)(F)F)C[C@H]3C)c2)CC1 | 330 nM | 11 nM | 220 nM | inactive | – | – |
| O=S(=O)(c1ccc(Cl)c(Cl)c1)N1CCN(c2ccccc2C(F)(F)F)CC1 | 52 nM | 420 nM | – | inactive | 3 min | half-life [6]: 4 min |
| C[C@@H]1CN(c2ccc(F)cc2C(F)(F)F)CCN1S(=O)(=O)c1cccc(N2CCC(C(=O)O)C2)c1 (stereo partly drawn) | 160 nM | 10 nM | 90 nM | inactive | > 30 min | clearance [7]: 55 mL/min/kg; bioavailability [8]: 100%; inhibition in vivo at 30 mg/kg [9]: 36% |
| O=S(=O)(c1ccc(Cl)c(Cl)c1)N1CCN(c2ccc(F)cc2C(F)(F)F)CC1 | 68 nM | 250 nM | – | inactive | 8 min | half-life [6]: 12 min |
| C[C@@H]1CN(c2ccc(F)cc2C(F)(F)F)CCN1S(=O)(=O)c1cccc(OC(C)(C)C(=O)O)c1 | 300 nM | 37 nM | 130 nM | inactive | > 30 min | clearance [7]: 25 mL/min/kg; bioavailability [8]: 100%; inhibition in vivo at 30 mg/kg [9]: 38%; Cmax [10]: 9180 ng/mL; AUC [11]: 51100 ng·h/mL; inhibition in vivo at 30 mg/kg [12]: 35%; Activity [17]: 30%; IC50 [14]: 110 nM; Activity [15]: inactive |
| O=C1CN(S(=O)(=O)c2ccc(Cl)c(Cl)c2)CCN1c1ncccc1C(F)(F)F | 9900 nM | > 10000 nM | – | inactive | 30 min | half-life [6]: 30 min |
| O=S(=O)(c1ccc(Cl)c(Cl)c1)N1CCN(c2ncccc2C(F)(F)F)CC1 | 61 nM | 190 nM | – | inactive | 5 min | half-life [6]: 5 min |

Stronger by IC50 [1], values ahead:

| IC50 [1] | IC50 [2] | IC50 [3] | Activity [4] | half-life [5] | Compound | also measured |
| --- | --- | --- | --- | --- | --- | --- |
| 28 nM | 20 nM | 41 nM | inactive | – | C[C@@H]1CN(c2ccc(F)cc2C(F)(F)F)CCN1S(=O)(=O)c1cccc(N2CC[C@H](O)C2)c1 | – |
| 10 nM | 10 nM | – | inactive | 3 min | C[C@@H]1CN(c2ccccc2C(F)(F)F)CCN1S(=O)(=O)c1ccc(Cl)c(Cl)c1 | half-life [6]: 5 min |
| 10 nM | 13 nM | 11 nM | inactive | 11 min | C[C@@H]1CN(c2ccc(F)cc2C(F)(F)F)CCN1S(=O)(=O)c1cccc(N2CCC(O)C2)c1 (stereo partly drawn) | clearance [7]: 54 mL/min/kg; bioavailability [8]: 9%; inhibition in vivo at 30 mg/kg [9]: 47%; Cmax [10]: 185 ng/mL; AUC [11]: 1040 ng·h/mL; inhibition in vivo at 30 mg/kg [12]: 62%; Activity [13]: 19%; IC50 [14]: 13 nM; Activity [15]: inactive |
| 13 nM | 12 nM | 100 nM | inactive | – | C[C@@H]1CN(c2ccc(F)cc2C(F)(F)F)CCN1S(=O)(=O)c1cccc(-n2cccn2)c1 | – |
| 21 nM | 12 nM | 28 nM | inactive | 15 min | C[C@@H]1CN(c2ccc(F)cc2C(F)(F)F)CCN1S(=O)(=O)c1cccc(N2CCN(C)CC2)c1 | clearance [7]: 36 mL/min/kg; bioavailability [8]: 79%; inhibition in vivo at 30 mg/kg [9]: 45%; Cmax [10]: 246 ng/mL; AUC [11]: 2280 ng·h/mL; inhibition in vivo at 30 mg/kg [12]: 32%; Activity [13]: 11%; IC50 [14]: 42 nM; Activity [15]: inactive |
| 15 nM | 10 nM | 67 nM | inactive | – | C[C@@H]1CN(c2ccc(F)cc2C(F)(F)F)CCN1S(=O)(=O)c1cccc(N2CCCCC2)c1 | – |
| 11 nM | 10 nM | 55 nM | inactive | – | COC(=O)C1CCN(c2cccc(S(=O)(=O)N3CCN(c4ccc(F)cc4C(F)(F)F)C[C@H]3C)c2)C1 (stereo partly drawn) | – |
| 13 nM | 11 nM | 56 nM | inactive | – | C[C@@H]1CN(c2ccc(F)cc2C(F)(F)F)CCN1S(=O)(=O)c1cccc(N2CCOCC2)c1 | – |
| 26 nM | 10 nM | 42 nM | inactive | 12 min | C[C@@H]1CN(c2ccc(F)cc2C(F)(F)F)CCN1S(=O)(=O)c1cccc(-n2cncn2)c1 | clearance [7]: 13 mL/min/kg; bioavailability [8]: 34%; inhibition in vivo at 10 mg/kg [16]: 44%; Cmax [10]: 149 ng/mL; AUC [11]: 1040 ng·h/mL; inhibition in vivo at 30 mg/kg [12]: 59%; Activity [13]: 34%; IC50 [14]: 81 nM; Activity [15]: inactive |
| 10 nM | 12 nM | 13 nM | inactive | – | C[C@@H]1CN(c2ccc(F)cc2C(F)(F)F)CCN1S(=O)(=O)c1cccc(N2CC[C@@H](O)C2)c1 | – |
